Assay [1] can be described thus: Displacement of [3H]SCH23390 from dopamine D1-like receptor in pig striatal tissue homogenates after 30 mins by scintillation counting. In kind it is tissue-based, Sus scrofa, Striatum. (Displacement assays read how much labelled ligand stays bound in the presence of the test substance.)
The nature of assay [2]: Displacement of [3H]-N-methylspiperone from dopamine D2-like receptor in pig striatal tissue homogenates after 30 mins by scintillation counting. It is filed as tissue-based, Sus scrofa, Striatum. A digest of the protocol: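 Porcine striatal membranes with 0.2 nM [3H]-N-methylspiperone plus 50 nM ketanserin to block 5-HT2A sites. Buffer 50 mM HEPES, 4 mM MgCl2, pH 7.4. Nonspecific binding defined with (+)-butaclamol. Incubated 37 °C for 30 min, then filtered and washed with ice-cold Tris/NaCl.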

Assay [3] deals with T1, D(1A) dopamine receptor (Homo sapiens, UniProt P21728). Put plainly: Intrinsic activity at human dopamine D1 receptor expressed in HEK293 cells assessed as cAMP accumulation after 15 mins relative to dopamine. In kind it is functional, cell-based. A digest of the protocol: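 HEK293 cells stably expressing hD1 (about 1800 fmol/mg) grown to 90–95% confluency. Medium replaced with 500 µM IBMX in EBSS, then drug added in duplicate for 15 min at 37 °C. Stopped with 3% trichloroacetic acid. cAMP measured by [3H]cAMP competition with bovine adrenal binding protein against a standard curve. Maximal response expressed as percent of 10 µM dopamine.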

Assay [4] deals with T1, D(1A) dopamine receptor. Nature of the assay: Agonist activity at human dopamine D1 receptor expressed in HEK293 cells assessed as cAMP accumulation after 15 mins. It is filed as functional, cell-based. (cAMP levels reflect the balance of adenylyl cyclase and phosphodiesterase activity.)
Another assay is filed under the species Sus scrofa. Put plainly: Ratio of SKF38393 Ki to compound Ki for dopamine D1-like receptor in pig striatal tissue homogenates. It is filed as tissue-based. The conditions noted are these: Striatum.

Each structure is given as a SMILES string. Counter-ions that a name gives are not always drawn.

T1 sequence (P21728 whole entry): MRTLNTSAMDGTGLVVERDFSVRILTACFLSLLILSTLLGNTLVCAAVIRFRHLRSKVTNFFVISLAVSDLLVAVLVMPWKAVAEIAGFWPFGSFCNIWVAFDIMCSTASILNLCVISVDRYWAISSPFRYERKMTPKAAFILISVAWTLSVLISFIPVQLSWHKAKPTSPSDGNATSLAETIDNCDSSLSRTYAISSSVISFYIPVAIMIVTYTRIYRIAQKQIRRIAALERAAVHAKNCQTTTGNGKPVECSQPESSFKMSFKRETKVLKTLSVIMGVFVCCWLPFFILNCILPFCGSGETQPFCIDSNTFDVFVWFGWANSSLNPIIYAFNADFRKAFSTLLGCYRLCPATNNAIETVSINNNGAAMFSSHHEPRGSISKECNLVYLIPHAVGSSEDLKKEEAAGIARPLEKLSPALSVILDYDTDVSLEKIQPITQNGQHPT

With `CN1CCc2cc(Cl)c(O)cc2[C@@H](c2ccccc2)C1`, the Ki – broadly, a dissociation constant, usually derived from enzyme kinetics or from competition with a known ligand – in assay [1] was 0.64 nM.
Consider `Oc1cc2c(cc1O)[C@@H](c1ccccc1)CNCC2`, for which the Ki was determined as 151 nM in assay [1] and 2360 nM in assay [2]. Moreover, on D(1A) dopamine receptor [3], the Intrinsic activity was 93%.
For `Oc1cc2c(cc1O)[C@@H]1c3ccccc3CC[C@@H]1NCC2` (racemic), the values for the inhibition constant Ki in assay [1] and in assay [2] were 22000 nM and 88000 nM, respectively.
Consider `Oc1cc2c(cc1O)[C@H]1c3ccccc3CC[C@@H]1NCC2` (racemic), for which the figures for the inhibition constant Ki in assay [1] and in assay [2] were 257 nM and 8480 nM, respectively. The EC50 (usually the concentration needed to bring the measured effect to its halfway point) at D(1A) dopamine receptor [4] is 438 nM. In addition, the Intrinsic activity on D(1A) dopamine receptor [3] worked out at 28%.
On to `Oc1cc2c(cc1O)[C@H]1c3ccccc3OC[C@@H]1NCC2` (racemic), for which the Ki in assay [1] is 186 nM; in assay [2], 44800 nM. The EC50 on D(1A) dopamine receptor [4] stood at 570 nM. The Intrinsic activity at D(1A) dopamine receptor [3] turned out to be 60%.
For the molecule `Oc1cc2c(cc1O)[C@H]1c3ccccc3SC[C@@H]1NCC2` (racemic), the figures for the inhibition constant (Ki) in assay [1] and in assay [2] were 92 nM and 28000 nM, respectively. Further, the EC50 on D(1A) dopamine receptor [4] was found to be 584 nM. Moreover, on D(1A) dopamine receptor [3], the Intrinsic activity is 21%. The Ratio Ki in the assay filed under Sus scrofa amounted to 1.6.
For `Oc1cc2c(cc1O)[C@H]1c3ccccc3CN[C@@H]1CC2` (racemic) [DIHYDREXIDINE], the Ki in assay [2] was 320 nM. Besides, the Intrinsic activity at D(1A) dopamine receptor [3] was 103%.
As to `CN1CCc2cc(Cl)c(O)cc2[C@H]2c3ccccc3CC[C@@H]21` [ECOPIPAM HYDROCHLORIDE], the Ki in assay [1] was 1.3 nM; in assay [2], 2010 nM.
